Results published in ChEMBL document CHEMBL5653631, “A Potent and Selective ULK1 Inhibitor Suppresses Autophagy and Sensitizes Cancer Cells to Nutrient Stress” (iScience, 2018).
Values belong to the compound of their own block, whether it stands above or below them.

How the values were obtained:
[1] = target: T1, Ephrin type-A receptor 1 (Homo sapiens) (UniProt P21709); assay: Inhibition of human recombinant EphA1 at 500 nM related to control ULK1
T1 sequence (whole entry): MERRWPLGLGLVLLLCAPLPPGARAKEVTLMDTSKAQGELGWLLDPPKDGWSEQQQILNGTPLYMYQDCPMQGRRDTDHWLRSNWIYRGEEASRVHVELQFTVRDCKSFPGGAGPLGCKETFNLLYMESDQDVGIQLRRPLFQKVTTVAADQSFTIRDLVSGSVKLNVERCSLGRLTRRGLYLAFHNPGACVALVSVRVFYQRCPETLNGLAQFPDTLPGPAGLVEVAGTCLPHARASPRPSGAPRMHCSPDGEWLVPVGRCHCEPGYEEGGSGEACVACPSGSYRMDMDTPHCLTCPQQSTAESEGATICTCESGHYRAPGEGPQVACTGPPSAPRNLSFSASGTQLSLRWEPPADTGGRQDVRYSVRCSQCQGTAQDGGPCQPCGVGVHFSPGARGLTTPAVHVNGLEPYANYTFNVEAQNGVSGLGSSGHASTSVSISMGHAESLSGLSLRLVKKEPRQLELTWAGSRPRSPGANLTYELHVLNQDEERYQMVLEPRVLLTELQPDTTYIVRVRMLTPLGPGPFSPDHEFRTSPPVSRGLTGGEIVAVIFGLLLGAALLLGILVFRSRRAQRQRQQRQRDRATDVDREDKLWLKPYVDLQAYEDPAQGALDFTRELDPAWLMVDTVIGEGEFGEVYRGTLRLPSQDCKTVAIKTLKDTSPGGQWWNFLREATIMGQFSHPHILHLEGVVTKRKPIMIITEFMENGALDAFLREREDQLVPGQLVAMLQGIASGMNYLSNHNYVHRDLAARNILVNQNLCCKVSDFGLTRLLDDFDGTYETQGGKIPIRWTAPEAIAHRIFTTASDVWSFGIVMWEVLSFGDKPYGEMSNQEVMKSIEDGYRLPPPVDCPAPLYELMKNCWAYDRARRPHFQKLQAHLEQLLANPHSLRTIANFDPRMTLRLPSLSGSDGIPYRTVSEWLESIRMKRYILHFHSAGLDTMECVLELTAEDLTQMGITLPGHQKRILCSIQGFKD

[2] = target: ALK tyrosine kinase receptor (Homo sapiens) (UniProt Q9UM73); assay: Inhibition of human recombinant ALK at 500 nM in presence of ATP by radiometric assay relative to control
How it was run: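 Panel of 327 recombinant human kinases in radiometric activity assays, each screened in duplicate at a single inhibitor concentration; percent activity remaining relative to vehicle control, percent inhibition taken as 100 minus activity remaining.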

[3] = target: Platelet-derived growth factor receptor alpha (Homo sapiens) (UniProt P16234); assay: Inhibition of human recombinant PDGFRa at 500 nM in presence of ATP by radiometric assay relative to control
Chain of Platelet-derived growth factor receptor alpha (Homo sapiens) (P16234 whole entry): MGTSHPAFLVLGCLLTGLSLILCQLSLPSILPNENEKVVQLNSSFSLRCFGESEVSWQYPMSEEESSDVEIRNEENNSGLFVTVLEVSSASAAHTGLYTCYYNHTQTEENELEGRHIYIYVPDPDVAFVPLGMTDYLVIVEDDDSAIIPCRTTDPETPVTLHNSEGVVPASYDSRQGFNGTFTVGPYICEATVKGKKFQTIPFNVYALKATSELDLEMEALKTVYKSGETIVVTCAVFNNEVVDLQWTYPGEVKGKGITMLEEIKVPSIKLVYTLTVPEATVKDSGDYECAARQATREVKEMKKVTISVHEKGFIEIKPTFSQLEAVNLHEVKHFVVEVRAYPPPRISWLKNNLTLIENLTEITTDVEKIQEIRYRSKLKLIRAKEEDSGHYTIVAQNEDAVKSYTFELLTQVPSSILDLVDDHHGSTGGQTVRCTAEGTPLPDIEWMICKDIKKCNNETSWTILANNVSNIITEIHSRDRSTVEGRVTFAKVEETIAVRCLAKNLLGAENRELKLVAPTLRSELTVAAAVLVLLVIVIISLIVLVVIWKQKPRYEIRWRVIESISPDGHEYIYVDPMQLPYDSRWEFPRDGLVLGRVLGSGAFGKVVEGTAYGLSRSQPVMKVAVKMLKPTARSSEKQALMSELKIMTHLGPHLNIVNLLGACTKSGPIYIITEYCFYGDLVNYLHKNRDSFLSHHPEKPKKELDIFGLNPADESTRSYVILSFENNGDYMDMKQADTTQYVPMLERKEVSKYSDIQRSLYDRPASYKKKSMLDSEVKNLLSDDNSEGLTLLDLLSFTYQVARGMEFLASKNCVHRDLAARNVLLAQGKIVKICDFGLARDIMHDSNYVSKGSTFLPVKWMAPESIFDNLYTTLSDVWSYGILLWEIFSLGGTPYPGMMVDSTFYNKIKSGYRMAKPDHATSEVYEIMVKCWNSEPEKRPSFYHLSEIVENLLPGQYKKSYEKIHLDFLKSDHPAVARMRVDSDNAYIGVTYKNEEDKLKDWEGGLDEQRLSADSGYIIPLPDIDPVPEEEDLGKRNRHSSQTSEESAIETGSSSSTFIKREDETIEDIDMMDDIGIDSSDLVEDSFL

[4] = target: Serine-protein kinase ATM (Homo sapiens) (UniProt Q13315); assay: Inhibition of human recombinant ATM at 15 nM related to control ULK1
Chain of Serine-protein kinase ATM (Homo sapiens) (Q13315 whole entry): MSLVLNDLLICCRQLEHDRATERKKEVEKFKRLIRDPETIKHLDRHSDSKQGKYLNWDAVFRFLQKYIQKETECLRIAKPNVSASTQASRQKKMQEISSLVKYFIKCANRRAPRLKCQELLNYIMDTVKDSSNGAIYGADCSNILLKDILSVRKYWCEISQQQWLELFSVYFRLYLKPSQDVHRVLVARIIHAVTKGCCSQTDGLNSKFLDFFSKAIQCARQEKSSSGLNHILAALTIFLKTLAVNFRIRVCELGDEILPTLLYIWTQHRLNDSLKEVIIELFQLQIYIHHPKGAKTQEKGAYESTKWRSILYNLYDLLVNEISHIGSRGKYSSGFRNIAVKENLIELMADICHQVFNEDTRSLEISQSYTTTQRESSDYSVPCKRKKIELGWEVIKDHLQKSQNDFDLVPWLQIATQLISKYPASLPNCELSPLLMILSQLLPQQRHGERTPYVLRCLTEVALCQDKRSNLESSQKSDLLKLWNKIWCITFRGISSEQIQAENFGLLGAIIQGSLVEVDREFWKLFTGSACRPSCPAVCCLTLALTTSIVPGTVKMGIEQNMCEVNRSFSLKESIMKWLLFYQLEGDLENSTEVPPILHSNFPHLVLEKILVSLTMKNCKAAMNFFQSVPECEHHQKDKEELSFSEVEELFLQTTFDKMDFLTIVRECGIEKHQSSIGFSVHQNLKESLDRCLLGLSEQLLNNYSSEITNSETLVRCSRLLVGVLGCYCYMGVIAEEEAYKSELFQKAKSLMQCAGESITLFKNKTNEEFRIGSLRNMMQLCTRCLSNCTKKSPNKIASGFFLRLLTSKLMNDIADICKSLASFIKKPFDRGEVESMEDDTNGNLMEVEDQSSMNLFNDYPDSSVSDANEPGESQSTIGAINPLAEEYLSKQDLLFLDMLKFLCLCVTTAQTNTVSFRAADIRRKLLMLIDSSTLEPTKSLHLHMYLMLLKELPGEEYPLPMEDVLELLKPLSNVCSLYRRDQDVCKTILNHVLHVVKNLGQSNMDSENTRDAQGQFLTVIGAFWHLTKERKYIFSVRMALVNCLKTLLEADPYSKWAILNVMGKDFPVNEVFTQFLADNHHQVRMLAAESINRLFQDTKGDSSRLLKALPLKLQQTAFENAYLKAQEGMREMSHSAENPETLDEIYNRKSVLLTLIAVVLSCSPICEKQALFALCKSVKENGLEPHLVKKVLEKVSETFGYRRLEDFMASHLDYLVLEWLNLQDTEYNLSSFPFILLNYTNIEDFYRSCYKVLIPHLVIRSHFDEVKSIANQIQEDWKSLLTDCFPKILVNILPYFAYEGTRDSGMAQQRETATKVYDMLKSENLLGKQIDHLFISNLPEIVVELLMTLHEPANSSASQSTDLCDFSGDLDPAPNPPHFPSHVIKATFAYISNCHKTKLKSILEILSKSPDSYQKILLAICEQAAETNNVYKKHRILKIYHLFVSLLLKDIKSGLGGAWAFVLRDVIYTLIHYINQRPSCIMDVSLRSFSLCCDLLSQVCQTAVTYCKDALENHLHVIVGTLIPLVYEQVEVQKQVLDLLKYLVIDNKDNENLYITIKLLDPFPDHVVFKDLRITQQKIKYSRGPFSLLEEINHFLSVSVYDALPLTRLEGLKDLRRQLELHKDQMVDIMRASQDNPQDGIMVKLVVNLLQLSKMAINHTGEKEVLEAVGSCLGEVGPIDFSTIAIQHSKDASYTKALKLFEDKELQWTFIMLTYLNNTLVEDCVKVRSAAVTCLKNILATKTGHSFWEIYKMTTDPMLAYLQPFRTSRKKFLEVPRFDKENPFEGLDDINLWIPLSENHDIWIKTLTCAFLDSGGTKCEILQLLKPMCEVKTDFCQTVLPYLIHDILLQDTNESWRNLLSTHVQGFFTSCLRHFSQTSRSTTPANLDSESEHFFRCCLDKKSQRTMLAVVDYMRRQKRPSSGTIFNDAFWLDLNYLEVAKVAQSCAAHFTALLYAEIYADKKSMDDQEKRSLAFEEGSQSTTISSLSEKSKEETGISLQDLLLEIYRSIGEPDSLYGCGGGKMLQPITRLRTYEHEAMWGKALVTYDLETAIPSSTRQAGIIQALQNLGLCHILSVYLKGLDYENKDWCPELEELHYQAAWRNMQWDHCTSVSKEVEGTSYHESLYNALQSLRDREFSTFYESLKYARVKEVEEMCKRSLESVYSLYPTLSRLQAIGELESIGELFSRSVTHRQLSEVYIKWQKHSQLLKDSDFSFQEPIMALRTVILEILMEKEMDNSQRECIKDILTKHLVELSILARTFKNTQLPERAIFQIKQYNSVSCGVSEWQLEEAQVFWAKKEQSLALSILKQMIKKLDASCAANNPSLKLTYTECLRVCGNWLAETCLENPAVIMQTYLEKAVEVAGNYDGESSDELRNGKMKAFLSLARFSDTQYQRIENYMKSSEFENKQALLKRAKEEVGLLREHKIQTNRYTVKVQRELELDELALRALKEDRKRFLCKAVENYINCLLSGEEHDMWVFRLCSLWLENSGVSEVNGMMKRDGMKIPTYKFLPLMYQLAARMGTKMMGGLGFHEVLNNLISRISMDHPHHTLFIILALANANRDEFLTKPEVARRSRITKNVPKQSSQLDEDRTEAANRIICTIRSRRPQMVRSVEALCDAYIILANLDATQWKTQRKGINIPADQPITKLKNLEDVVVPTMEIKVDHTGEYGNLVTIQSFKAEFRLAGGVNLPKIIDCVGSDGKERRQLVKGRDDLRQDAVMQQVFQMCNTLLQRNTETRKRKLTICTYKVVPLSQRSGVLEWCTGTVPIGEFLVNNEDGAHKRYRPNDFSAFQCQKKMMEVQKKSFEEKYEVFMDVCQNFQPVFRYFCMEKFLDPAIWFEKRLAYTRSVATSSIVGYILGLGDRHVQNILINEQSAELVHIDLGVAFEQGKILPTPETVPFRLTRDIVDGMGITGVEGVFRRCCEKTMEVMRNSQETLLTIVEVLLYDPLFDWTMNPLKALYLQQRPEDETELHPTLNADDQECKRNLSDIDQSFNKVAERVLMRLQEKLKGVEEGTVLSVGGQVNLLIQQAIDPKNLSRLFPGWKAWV
How it was run: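 Panel of 327 recombinant human kinases, each assayed in vitro by radiometric activity assay in duplicate at a single inhibitor concentration per compound, chosen with reference to its ULK1 inhibition. Activity remaining was expressed as percent of vehicle control, and percent inhibition was calculated as 100 minus percent activity remaining.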

[5] = target: T2, Serine/threonine-protein kinase TAO2 (Homo sapiens) (UniProt Q9UL54); assay: Inhibition of human recombinant TAO2 at 15 nM related to control ULK1
T2 sequence (whole entry): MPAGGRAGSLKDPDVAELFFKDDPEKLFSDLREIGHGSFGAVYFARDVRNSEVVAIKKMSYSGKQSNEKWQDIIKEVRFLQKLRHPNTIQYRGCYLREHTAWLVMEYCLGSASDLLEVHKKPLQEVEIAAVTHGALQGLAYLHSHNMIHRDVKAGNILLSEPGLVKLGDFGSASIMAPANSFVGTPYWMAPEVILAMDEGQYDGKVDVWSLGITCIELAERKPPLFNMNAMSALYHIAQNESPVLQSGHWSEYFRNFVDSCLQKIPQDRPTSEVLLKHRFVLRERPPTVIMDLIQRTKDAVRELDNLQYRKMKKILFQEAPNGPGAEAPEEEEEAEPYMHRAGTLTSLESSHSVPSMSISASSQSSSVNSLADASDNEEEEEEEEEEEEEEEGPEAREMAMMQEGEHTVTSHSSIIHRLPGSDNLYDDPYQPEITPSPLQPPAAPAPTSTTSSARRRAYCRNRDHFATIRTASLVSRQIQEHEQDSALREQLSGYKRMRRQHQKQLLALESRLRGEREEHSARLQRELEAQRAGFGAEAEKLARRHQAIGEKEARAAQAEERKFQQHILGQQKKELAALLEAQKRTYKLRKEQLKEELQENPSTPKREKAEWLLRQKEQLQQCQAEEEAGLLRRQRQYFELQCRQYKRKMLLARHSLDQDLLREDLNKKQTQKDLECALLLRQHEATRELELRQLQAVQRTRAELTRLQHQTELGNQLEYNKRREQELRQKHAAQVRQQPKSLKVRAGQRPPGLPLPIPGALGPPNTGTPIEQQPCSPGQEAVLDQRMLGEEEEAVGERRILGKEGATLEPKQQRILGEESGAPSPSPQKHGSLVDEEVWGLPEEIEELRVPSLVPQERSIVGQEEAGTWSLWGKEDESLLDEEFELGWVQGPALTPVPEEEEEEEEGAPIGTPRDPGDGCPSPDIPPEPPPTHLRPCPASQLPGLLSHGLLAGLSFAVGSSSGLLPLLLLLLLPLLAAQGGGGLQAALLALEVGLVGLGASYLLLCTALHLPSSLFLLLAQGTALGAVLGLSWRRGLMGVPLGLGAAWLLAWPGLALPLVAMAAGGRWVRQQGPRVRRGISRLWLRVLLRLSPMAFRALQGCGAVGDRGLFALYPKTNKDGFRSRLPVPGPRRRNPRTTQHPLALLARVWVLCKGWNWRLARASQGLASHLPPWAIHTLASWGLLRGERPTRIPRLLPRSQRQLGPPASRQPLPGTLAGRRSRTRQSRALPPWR

[6] = target: Serine/threonine-protein kinase MRCK alpha (Homo sapiens) (UniProt Q5VT25); assay: Inhibition of human recombinant MRCKa at 40 nM in presence of ATP by radiometric assay relative to control

fold change (FC) [1]: 0.18
inhibition [2]: 0%
inhibition [3]: 0%
Compound: CNC(=O)c1ccccc1Oc1nc(Nc2cc(OC)c(OC)c(OC)c2)ncc1Br

fold change (FC) [4]: 0.07
fold change (FC) [5]: 0
Compound: CC(C)[C@H](NC(=O)c1cc(-c2cnn3cc(-c4ccc(OCCN5CCCCC5)cc4)cnc23)cs1)C(F)(F)F

inhibition [6]: 2%
Compound: O=C(N[C@@H](C1CC1)C(F)(F)F)c1cc(-c2cnn3cc(-c4ccc(F)cc4)cnc23)cs1
